Results reported in ChEMBL document CHEMBL1944523, “Benzimidazolones: a new class of selective peroxisome proliferator-activated receptor γ (PPARγ) modulators” (J Med Chem, 2011).

Key:
[1] = molecular target: T1, Peroxisome proliferator-activated receptor gamma (Homo sapiens, UniProt P37231); test: Binding affinity to human PPARgamma by scintillation proximity assay
T1 sequence (P37231 whole entry): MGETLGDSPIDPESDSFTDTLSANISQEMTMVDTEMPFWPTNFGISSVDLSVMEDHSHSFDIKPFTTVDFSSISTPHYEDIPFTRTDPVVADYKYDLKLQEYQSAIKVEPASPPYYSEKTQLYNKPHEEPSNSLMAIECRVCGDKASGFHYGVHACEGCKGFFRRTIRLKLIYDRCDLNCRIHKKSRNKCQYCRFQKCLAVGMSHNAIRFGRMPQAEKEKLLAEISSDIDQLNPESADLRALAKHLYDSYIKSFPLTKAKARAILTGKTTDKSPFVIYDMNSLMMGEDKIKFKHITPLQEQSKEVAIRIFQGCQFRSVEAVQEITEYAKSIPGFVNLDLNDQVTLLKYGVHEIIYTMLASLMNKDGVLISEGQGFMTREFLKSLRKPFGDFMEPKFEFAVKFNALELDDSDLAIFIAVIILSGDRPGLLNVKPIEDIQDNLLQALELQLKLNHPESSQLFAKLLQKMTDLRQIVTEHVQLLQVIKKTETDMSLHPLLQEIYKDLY
Summary of the method: (§1)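 Scintillation proximity binding assay on PPAR receptors giving IC50; mean of three determinations.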

[2] = molecular target: T2, Peroxisome proliferator-activated receptor alpha (Homo sapiens, UniProt Q07869); test: Binding affinity to human PPARalpha expressed in COS-1 by scintillation proximity assay; summary of the method: as §1
T2 sequence (Q07869 whole entry): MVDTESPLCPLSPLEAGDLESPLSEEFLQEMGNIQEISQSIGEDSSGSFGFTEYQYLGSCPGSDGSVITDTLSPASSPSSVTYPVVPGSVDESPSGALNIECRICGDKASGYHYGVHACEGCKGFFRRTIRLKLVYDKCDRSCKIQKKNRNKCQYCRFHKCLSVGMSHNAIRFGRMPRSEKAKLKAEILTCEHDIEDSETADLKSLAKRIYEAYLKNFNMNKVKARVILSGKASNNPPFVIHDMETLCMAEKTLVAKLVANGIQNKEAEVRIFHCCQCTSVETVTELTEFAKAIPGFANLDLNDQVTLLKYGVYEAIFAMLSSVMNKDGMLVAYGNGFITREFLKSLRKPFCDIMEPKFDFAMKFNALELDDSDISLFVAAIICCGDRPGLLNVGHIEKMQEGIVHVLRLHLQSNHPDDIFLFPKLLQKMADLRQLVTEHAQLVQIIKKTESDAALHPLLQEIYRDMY

[3] = molecular target: T3, Peroxisome proliferator-activated receptor delta (Homo sapiens, UniProt Q03181); test: Binding affinity to PPARdelta by scintillation proximity assay; summary of the method: as §1
T3 sequence (Q03181 whole entry): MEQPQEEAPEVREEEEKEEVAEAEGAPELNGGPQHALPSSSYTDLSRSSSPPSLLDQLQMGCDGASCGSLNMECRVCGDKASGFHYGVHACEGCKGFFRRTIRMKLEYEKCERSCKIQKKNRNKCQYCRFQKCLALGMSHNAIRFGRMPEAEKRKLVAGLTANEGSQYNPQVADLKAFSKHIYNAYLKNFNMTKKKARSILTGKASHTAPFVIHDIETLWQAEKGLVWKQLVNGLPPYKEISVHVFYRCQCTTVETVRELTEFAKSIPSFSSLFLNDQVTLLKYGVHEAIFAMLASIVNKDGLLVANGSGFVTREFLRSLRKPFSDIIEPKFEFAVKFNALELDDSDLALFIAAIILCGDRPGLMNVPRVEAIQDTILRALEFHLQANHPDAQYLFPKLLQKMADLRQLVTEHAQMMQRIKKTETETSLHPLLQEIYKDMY

[4] = molecular target: T1, Peroxisome proliferator-activated receptor gamma; test: Partial agonist activity at human PPARgamma LBD assessed as activation of CBP1-453 by HTRF assay; format: functional
[5] = molecular target: T1, Peroxisome proliferator-activated receptor gamma; test: Partial agonist activity at human PPARgamma LBD assessed as activation of PGC1 by HTRF assay; format: functional
[6] = molecular target: T1, Peroxisome proliferator-activated receptor gamma; test: Partial agonist activity at human PPARgamma LBD assessed as activation of Src-1 by HTRF assay; format: functional
[7] = molecular target: T1, Peroxisome proliferator-activated receptor gamma; test: Partial agonist activity at human PPARgamma LBD assessed as activation of PBP by HTRF assay; format: functional
[8] = molecular target: T1, Peroxisome proliferator-activated receptor gamma; test: Agonist activity at human PPARgamma expressed in COS-1 cells co-expressing with Gal4 by transactivation assay; format: functional, cell-based
Summary of the method: (§2)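 GAL4-PPAR chimeric receptor transactivation in transiently co-transfected COS-1 cells with a GAL4-responsive reporter; potency as EC50 and maximum activation expressed relative to rosiglitazone; triplicate, mean reported.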

[9] = molecular target: T4, Peroxisome proliferator-activated receptor gamma (Homo sapiens) (UniProt P37231); test: Agonist activity at human PPARgamma expressed in COS-1 cells co-expressing with Gal4 by transactivation assay relative to rosiglitazone; format: functional, cell-based; summary of the method: as §2
T4 sequence (whole entry): T1 sequence (P37231 whole entry)

Rattus norvegicus [10] = test: Dose normalized AUC in rat at 2 mg/kg, po by LC-MS/MS analysis; format: ADME, organism-based; parameters: dose 2 mg/kg, route oral; details: in vivo
Summary of the method: (§3)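 Rat pharmacokinetics: 2 mpk oral in 5% methylcellulose, 0.5 mpk iv in ethanol/PEG400/water (1/4/5). Blood sampled at set intervals; plasma acidified with 0.5 M formate buffer pH 3.0, acetonitrile-precipitated, quantified by LC−MS−MS against spiked control-plasma calibration curves.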

Rattus norvegicus [11] = test: Plasma clearance in rat at 0.5 mg/kg, iv and 2 mg/kg, po by LC-MS/MS analysis; format: ADME, organism-based; details: in vivo; summary of the method: as §3
[12] = Half life in rat at 0.5 mg/kg, iv and 2 mg/kg, po by LC-MS/MS analysis; format: ADME, organism-based; details: in vivo; summary of the method: as §3
[13] = Oral bioavailability in rat at 2 mg/kg by LC-MS/MS analysis; format: ADME, organism-based; details: in vivo; summary of the method: as §3
Mus musculus = test: Antidiabetic activity in db/db C57BLKS/J-m +/+ Leprdb mouse assessed as reduction of glucose level at 30 mg/kg, po qd for 10 days measured on 11 relative to control; format: functional; parameters: scale not given: the % may be the effect or the level left
Summary of the method: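 Male db/db (C57BLKS/J-m +/+Leprdb) mice, 12−13 weeks old, seven per group, chow and water freely available; once-daily oral gavage in 0.25% methylcellulose vehicle for 11 days. Tail blood drawn just before next dose on days 0, 4, 7 and 11 for plasma glucose. Value is percent correction versus vehicle control; mean of n = 7; rosiglitazone 10 mpk positive control.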

Compound | IC50 [1] [nM] | IC50 [2] [nM] | IC50 [3] [nM] | EC50 [8] [nM] | Emax [9] [%] | further results
COc1ccc2c(-n3c(=O)n(Cc4ccc([C@@]5(C)OC(=O)NC5=O)cc4)c4cc(C(F)(F)F)ccc43)noc2c1 | 2180 | > 50000 | > 50000 |  |  | 
CN(CCOc1ccc(C[C@H](OCC(F)(F)F)C(=O)O)cc1)c1nc2ccccc2o1 |  |  |  |  |  | EC50 [4]: 1 nM; EC50 [5]: 1 nM; EC50 [6]: 2 nM; EC50 [7]: 1 nM
COc1ccc2c(-n3c(=O)n(Cc4ccc(Cl)c(O[C@H](C)C(=O)O)c4)c4cc(C(F)(F)F)ccc43)noc2c1 | 4.1 | > 50000 | > 50000 | 103 | 28 | 
COc1ccc2c(-n3c(=O)n(Cc4cc(O[C@H](C)C(=O)O)ccc4Cl)c4cc(C(F)(F)F)ccc43)noc2c1 | 9.1 | > 50000 | > 50000 | 102 | 26 | 
COc1ccc2c(-n3c(=O)n(Cc4ccc(Cl)c(O[C@H](C)C(=O)O)c4)c4cc(OC(F)(F)F)ccc43)noc2c1 | 3.2 | > 50000 | > 50000 | 11.4 | 39 | 
COc1ccc2c(-n3c(=O)n(-c4cccc([C@@]5(C)OC(=O)NC5=O)c4)c4cc(C(F)(F)F)ccc43)noc2c1 | 6930 | > 50000 | > 50000 |  |  | 
COc1ccc2c(-n3c(=O)n(Cc4cccc([C@@]5(C)OC(=O)NC5=O)c4)c4cc(C(F)(F)F)ccc43)noc2c1 |  |  |  |  | 45 | 
Cc1c(C(=O)c2ccc(Cl)cc2)c2ccc(OC(F)(F)F)cc2n1Cc1cccc(O[C@H](C)C(=O)O)c1 |  |  |  |  |  | EC50 [4]: 6 nM; EC50 [5]: 5 nM; EC50 [6]: > 50000 nM; EC50 [7]: 5 nM
COc1ccc2c(-n3c(=O)n(Cc4cc([C@@]5(C)OC(=O)NC5=O)ccc4Cl)c4cc(C(F)(F)F)ccc43)noc2c1 | 7.7 | > 50000 | > 50000 | 17 | 28 | 
COc1ccc2c(-n3c(=O)n(Cc4ccc(Cl)c(O[C@@H](C)C(=O)O)c4)c4cc(C(F)(F)F)ccc43)noc2c1 | 66 | > 50000 | > 50000 | 3000 | 4 | 
Cc1c(C(=O)c2ccc(Cl)cc2)c2ccc(OC(F)(F)F)cc2n1Cc1cccc(O[C@@H](C(=O)O)C(C)C)c1 |  |  |  |  |  | EC50 [4]: 7 nM; EC50 [5]: 5 nM; EC50 [6]: 9 nM; EC50 [7]: 6 nM
C[C@@H](Oc1cc(Cn2c(=O)n(C(=O)c3ccc(Cl)cc3)c3ccc(C(F)(F)F)cc32)ccc1Cl)C(=O)O | 255 | > 50000 | > 50000 | 489 | 21 | 
Cc1ccc2onc(-n3c(=O)n(Cc4ccc(Cl)c(O[C@H](C)C(=O)O)c4)c4cc(C(F)(F)F)ccc43)c2c1 | 11.2 | > 50000 | > 50000 | 3000 | 53 | 
COc1ccc2c(-n3c(=O)n(Cc4cc(O[C@H](C)C(=O)O)ccc4Cl)c4ccccc43)noc2c1 | 13.7 | > 50000 | > 50000 | 51.1 | 50 | AUC/dose (Rattus norvegicus [10]): 5 µM·kg·h/mg; clearance (Rattus norvegicus [11]): 7.3 mL/min/kg; half-life [12]: 6.9 h; bioavailability [13]: 97%; EC50 [4]: 11 nM; EC50 [5]: 8 nM; EC50 [6]: > 50000 nM; EC50 [7]: 11 nM; Activity (Mus musculus): 30%
Cc1ccc2c(-n3c(=O)n(Cc4ccc(Cl)c(O[C@H](C)C(=O)O)c4)c4cc(C(F)(F)F)ccc43)noc2c1 | 14.2 | > 50000 | > 50000 | 77.5 | 37 | 
C[C@@H](Oc1cc(Cn2c(=O)n(-c3noc4ccc(Cl)cc34)c3ccc(C(F)(F)F)cc32)ccc1Cl)C(=O)O | 35.4 | > 50000 | > 50000 | 120 | 36 | 
COc1ccc2c(-n3c(=O)n(Cc4cccc(O[C@H](C)C(=O)O)c4)c4cc(C(F)(F)F)ccc43)noc2c1 | 924 | > 50000 | > 50000 |  |  | 
COc1ccc2c(-n3c(=O)n(Cc4ccccc4[C@@]4(C)OC(=O)NC4=O)c4cc(C(F)(F)F)ccc43)noc2c1 | 6630 | > 50000 | > 50000 |  |  | 
C[C@@H](Oc1cc(Cn2c(=O)n(-c3ccc(C(C)(C)C)cc3)c3ccc(C(F)(F)F)cc32)ccc1Cl)C(=O)O | 161 | > 50000 | > 50000 | 135 | 15 | EC50 [4]: 480 nM; EC50 [5]: 460 nM; EC50 [6]: > 50000 nM; EC50 [7]: 440 nM
COc1ccc2c(-n3c(=O)n(Cc4cccc([C@@]5(C)OC(O)=NC5=O)c4)c4cc(C(F)(F)F)ccc43)noc2c1 | 93 | > 50000 | > 50000 | 237 |  | 
CC[C@@H](Oc1cccc(Cn2c(=O)n(-c3noc4cc(OC)ccc34)c3ccc(C(F)(F)F)cc32)c1)C(=O)O | 3660 | > 50000 | > 50000 |  |  | 
Cc1cccc2c(-n3c(=O)n(Cc4ccc(Cl)c(O[C@H](C)C(=O)O)c4)c4cc(C(F)(F)F)ccc43)noc12 | 9.2 | > 50000 | > 50000 | 4.1 | 25 | 
C[C@@H](Oc1cc(Cn2c(=O)n(-c3noc4cc(Cl)ccc34)c3ccc(C(F)(F)F)cc32)ccc1Cl)C(=O)O | 68 | > 50000 | > 50000 | 200 | 32 | EC50 [4]: > 50000 nM; EC50 [5]: 3240 nM; EC50 [6]: > 50000 nM; EC50 [7]: > 50000 nM
C[C@@H](Oc1cc(Cn2c(=O)n(Cc3ccc(Cl)cc3)c3ccc(C(F)(F)F)cc32)ccc1Cl)C(=O)O | 4800 | > 50000 | > 50000 | 3000 | 17 | 
COc1ccc2c(-n3c(=O)n(Cc4ccc(Cl)c(O[C@H](C)C(=O)O)c4)c4ccc(C(F)(F)F)cc43)noc2c1 | 2.3 | > 50000 | > 50000 | 83 | 43 | 
COc1ccc2c(-n3c(=O)n(Cc4ccc(Cl)c(O[C@H](C)C(=O)O)c4)c4ccc(OC(F)(F)F)cc43)noc2c1 | 4.1 | > 50000 | > 50000 | 13.2 | 31 | 
C[C@@H](Oc1cc(Cn2c(=O)n(-c3nc4ccc(Cl)cc4s3)c3ccc(C(F)(F)F)cc32)ccc1Cl)C(=O)O | 1370 | > 50000 | > 50000 |  |  | 
